Reference: ChEMBL document CHEMBL5034002, “Benzoheterocyclic Oxime Carbamates Active against Mycobacterium tuberculosis: Synthesis, Structure-Activity Relationship, Metabolism, and Biology Triaging” (J Med Chem, 2021)
≈ marks a conversion by molar mass, not a printed value. Calls of active or inactive are those of the source. The calls are words filed in the database; no cut-off is given here.

Columns and labels:
[1] = system: Mycobacterium tuberculosis; assay: Antitubercular activity against Mycobacterium tuberculosis H37RvMA incubated for 14 days in GAST/FE medium by Alamar blue assay; format: functional; settings: 336 h, time 14 day
Summary of the method: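 Mtb H37RvMa grown in GAST/Fe medium, 14 day incubation with compound, growth read by Alamar Blue.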

[2] = Kinetic solubility of the compound in pH 6.5; format: physicochemical; settings: buffer, read-out: Kinetic_solubility
CHO = assay: Cytotoxicity against CHO cells; format: cell-based; settings: Cricetulus griseus
Summary of the method: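 Cytotoxicity measured on Chinese hamster ovary (CHO) cells.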

[3] = system: Mycobacterium tuberculosis; assay: Antitubercular activity against Mycobacterium tuberculosis H37RvMA infected in THP-1 cells assessed as intracellular bacterial growth at 10 uM measured over 6 days; format: functional, organism-based; settings: time 6.0 day
Summary of the method: (§1)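 THP-1 macrophages infected in vitro with Mtb H37RvMa, then treated with compound over 6 days (10 μM, or increasing concentrations up to 80 μM). Intracellular bacterial growth was compared with untreated control at day 6 post treatment by one-way ANOVA with Dunnett's test.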

[4] = system: Mycobacterium tuberculosis; assay: Drug degradation in Mycobacterium tuberculosis H37RvMA assessed as compound hydrolysis at 0.1 uM incubated over 96 hrs by LC-MS/MS analysis; format: functional, organism-based
Summary of the method: (§2)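 Compound at 0.1 μM in 7H9/OADC medium was added to log-phase Mtb H37RvMa culture and sampled over 96 h, earliest at 3 h. Controls were heat-killed culture and sterile medium. Analysis by LC-MS/MS as analyte/internal standard peak area ratio, expressed as % of mean time-zero ratio. One-way ANOVA with Dunnett's test against medium control at each time point.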

[5] = system: Mycobacterium tuberculosis; assay: Antitubercular activity against Mycobacterium tuberculosis H37RvMA infected in THP-1 cells assessed as intracellular bacterial growth at 80 uM measured over 6 days; format: functional, organism-based; settings: time 6.0 day; summary of the method: as §1
[6] = system: Mycobacterium tuberculosis; assay: Antitubercular activity against Mycobacterium tuberculosis H37RvMA infected in THP-1 cells assessed as intracellular bacterial growth measured over 6 days; format: functional, organism-based; settings: dose 10-80 µM, time 6.0 day; summary of the method: as §1
[7] = system: Mycobacterium tuberculosis; assay: Drug degradation in Mycobacterium tuberculosis H37RvMA at 0.1 uM incubated over 96 hrs by LC-MS/MS analysis; format: functional, organism-based; summary of the method: as §2
[8] = system: Mycobacterium tuberculosis; assay: Antitubercular activity against Mycobacterium tuberculosis H37RvMA incubated for 14 days in 7H9/OHADC medium by Alamar blue assay; format: functional; settings: 336 h, time 14 day
Enterobacter cloacae = assay: Antibacterial activity against Enterobacter cloacae; format: functional
Escherichia coli = assay: Antibacterial activity against Escherichia coli ATCC 25922; format: functional
Klebsiella pneumoniae = assay: Antibacterial activity against Klebsiella pneumoniae BAA-1705; format: functional; settings: ATCC BAA-1705
Acinetobacter baumannii = assay: Antibacterial activity against Acinetobacter baumannii ATCC 19606; format: functional
Pseudomonas aeruginosa = assay: Antibacterial activity against Pseudomonas aeruginosa ATCC 27853; format: functional
Staphylococcus aureus = assay: Antibacterial activity against Staphylococcus aureus ATCC 25923; format: functional
[9] = Stability in human liver microsomes assessed as compound remaining after 30 mins; format: ADME, Microsome; settings: read-out: Stability
[10] = Stability in rat liver microsomes assessed as compound remaining after 30 mins; format: ADME, Microsome; settings: read-out: Stability
[11] = Stability in mouse liver microsomes assessed as compound remaining after 30 mins; format: ADME, Microsome; settings: read-out: Stability
[12] = Stability in human liver S9 fraction assessed as compound remaining after 40 mins; format: ADME, subcellular; settings: read-out: Stability
[13] = biological target: Voltage-gated inwardly rectifying potassium channel KCNH2 (Homo sapiens, UniProt Q12809); assay: Inhibition of human ERG by Ionworks electrophysiology assay
Summary of the method: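 hERG inhibition measured by electrophysiology on IonWorks HT.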

Voltage-gated inwardly rectifying potassium channel KCNH2, sequence (Q12809 whole entry): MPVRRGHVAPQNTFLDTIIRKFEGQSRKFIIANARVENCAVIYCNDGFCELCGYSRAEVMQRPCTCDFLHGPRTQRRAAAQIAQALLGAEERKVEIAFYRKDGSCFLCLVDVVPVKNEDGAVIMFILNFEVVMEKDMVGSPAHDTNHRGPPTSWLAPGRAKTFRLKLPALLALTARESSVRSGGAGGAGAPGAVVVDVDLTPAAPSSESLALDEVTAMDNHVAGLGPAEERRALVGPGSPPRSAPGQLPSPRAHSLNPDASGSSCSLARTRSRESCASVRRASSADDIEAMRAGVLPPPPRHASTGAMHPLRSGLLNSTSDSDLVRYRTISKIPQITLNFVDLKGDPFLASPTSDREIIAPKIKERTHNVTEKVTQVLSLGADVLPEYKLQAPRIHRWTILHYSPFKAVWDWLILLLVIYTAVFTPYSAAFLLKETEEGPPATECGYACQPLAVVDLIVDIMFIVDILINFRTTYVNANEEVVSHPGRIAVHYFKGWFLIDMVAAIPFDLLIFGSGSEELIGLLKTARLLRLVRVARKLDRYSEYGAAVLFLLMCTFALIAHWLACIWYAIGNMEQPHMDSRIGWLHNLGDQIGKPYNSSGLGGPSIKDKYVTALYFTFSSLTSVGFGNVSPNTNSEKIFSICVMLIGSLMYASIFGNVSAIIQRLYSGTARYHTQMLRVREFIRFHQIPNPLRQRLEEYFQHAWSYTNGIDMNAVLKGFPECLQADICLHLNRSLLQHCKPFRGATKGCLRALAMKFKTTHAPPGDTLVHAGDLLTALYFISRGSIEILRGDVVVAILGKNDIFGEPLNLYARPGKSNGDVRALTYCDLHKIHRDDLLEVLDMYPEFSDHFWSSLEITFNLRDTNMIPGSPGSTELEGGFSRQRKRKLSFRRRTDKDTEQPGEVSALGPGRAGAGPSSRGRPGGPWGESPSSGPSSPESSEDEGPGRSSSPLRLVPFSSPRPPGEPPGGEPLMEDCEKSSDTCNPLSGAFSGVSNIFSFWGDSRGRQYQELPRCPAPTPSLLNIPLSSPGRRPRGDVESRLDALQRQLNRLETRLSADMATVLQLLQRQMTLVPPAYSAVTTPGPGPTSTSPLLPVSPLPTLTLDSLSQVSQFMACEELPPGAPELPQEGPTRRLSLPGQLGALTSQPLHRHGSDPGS

SMILES	MIC [1] [µM]	IC50 (CHO) [µM]	further results
[O-][n+]1onc(-c2nc3ccccc3s2)c1-c1nc2ccccc2s1	> 50		solubility kinetic [2]: < 5 µM
CC(=O)Nc1ccc2nc(/C(C#N)=N/OC(=O)N(C)C)oc2c1	5.2 (≈ 1.64 µg/mL)	> 100	
CN(C)S(=O)(=O)O/N=C(\C#N)c1nc2ccccc2s1	0.3 (≈ 0.0931 µg/mL)	91.3	
C/C(=N\O)c1nc2ccccc2s1	> 125	> 100	
CN(C)C(=O)O/N=C(\C#N)c1nc2ccc([N+](=O)[O-])cc2o1	< 0.24	46.8	
CCOC(=O)CO/N=C(\C#N)c1nc2ccccc2s1	> 160		
CN(C)C(=O)O/N=C(\C#N)c1nc2cc(Br)ccc2o1	< 0.24		
O/N=C(\c1cnco1)c1nc2ccccc2s1	50 (≈ 12.3 µg/mL)	> 100	
O/N=C(\c1ccccc1)c1nc2ccccc2s1	> 50	> 100	
O/N=C(/c1nc2ccccc2s1)C1CCCC1	> 125	83.5	
Cc1cccc2oc(/C(C#N)=N/OC(=O)N(C)C)nc12	< 0.24	> 100	
CN(C)C(=O)O/N=C(\C#N)c1nc2ccccc2[nH]1	9.4 (≈ 2.42 µg/mL)		solubility kinetic [2]: 29 µM (≈ 7.46 µg/mL)
CN(C)C(=O)O/N=C(\C#N)c1ccccn1	9.4 (≈ 2.05 µg/mL)		solubility kinetic [2]: 175 µM (≈ 38.2 µg/mL)
O/N=C/c1nc2ccccc2s1	> 160		
O/N=C(\c1cnccn1)c1nc2ccccc2s1	3.6 (≈ 0.923 µg/mL)	11.7	
N#C/C(=N\OCc1ccccc1)c1nc2ccccc2s1	20 (≈ 5.87 µg/mL)		
N#C/C(=N\O)c1nc2ccccc2s1	> 160	> 100	
Cc1ccc2oc(/C(C#N)=N/OC(=O)N(C)C)nc2c1	< 0.24	> 100	
CN(C)C(=O)O/N=C(\C#N)c1nc2ccc(F)cc2o1	< 0.24	> 100	
N#C/C(=N\OCc1cccnc1)c1nc2ccccc2s1	> 160		
O/N=C(\c1ccc2ncsc2c1)c1nc2ccccc2s1	> 125	> 50	
CON=C(c1nc2ccccc2s1)c1nc2ccccc2s1	> 125	> 50	
CN(C)C(=O)O/N=C(\C#N)c1ccccc1	9.4 (≈ 2.04 µg/mL)		
Cc1nnc(/C(=N\O)c2nc3ccccc3s2)s1	2.5 (≈ 0.691 µg/mL)	38	
Cc1ccc2nc(/C(C#N)=N/OC(=O)N(C)C)oc2c1	< 0.16	> 100	Activity [3]: inactive
O/N=C(/c1nc2ccccc2s1)C(F)(F)F	37 (≈ 9.11 µg/mL)		
CN(C)C(=O)O/N=C(\C#N)c1nc2cc(F)ccc2o1	< 0.24		
ON=C(c1nc2ccccc2s1)c1nc2ccccc2s1	0.8 (≈ 0.249 µg/mL)	> 100	

SMILES	MIC [1] [µM]	IC50 (CHO) [µM]	further results
CN(C)C(=O)O/N=C(\C#N)c1nc2ccc(Cl)cc2o1	< 0.24	> 100	Drug degradation [4]: Unstable; Activity [3]: inactive; Activity [5]: Active; Activity [6]: Dose-Dependent Effect
OC(O)(c1nc2ccccc2s1)C(F)(F)F	> 50		solubility kinetic [2]: 184 µM (≈ 45.9 µg/mL)
Cc1nc(/C(=N\O)c2nc3ccccc3s2)no1	> 160		
N#C/C(=N\OCc1ccccn1)c1nc2ccccc2s1	> 160		
CO[C@H]1/C=C/O[C@@]2(C)Oc3c(C)c(O)c4c(O)c(c(/C=N/N5CCN(C)CC5)c(O)c4c3C2=O)NC(=O)/C(C)=C\C=C\[C@H](C)[C@H](O)[C@@H](C)[C@@H](O)[C@@H](C)[C@H](OC(C)=O)[C@@H]1C [RIFAMPIN]	0.009 (≈ 0.00741 µg/mL)		
CO/N=C(\C#N)c1nc2ccccc2s1	160 (≈ 34.8 µg/mL)		
Cc1ccc2nc(/C(C#N)=N/O)oc2c1	> 160	> 100	Drug degradation [7]: Unstable; Activity [3]: inactive
Cc1nnc(/C(=N\O)c2nc3ccccc3s2)o1	160 (≈ 41.6 µg/mL)		
CS(=O)(=O)O/N=C(\C#N)c1nc2ccccc2s1	0.5 (≈ 0.141 µg/mL)		
CN(C)C(=O)CO/N=C(\C#N)c1nc2ccccc2s1	> 160		
N#C/C(=N\OCc1ccncc1)c1nc2ccccc2s1	20 (≈ 5.89 µg/mL)		
CN(C)C(=O)O/N=C(\C#N)c1nc2ccc(C(F)(F)F)cc2o1	< 0.24	46.3	
CN(C)C(=O)O/N=C(\C#N)c1nc2ccccc2o1	0.3 (≈ 0.0775 µg/mL)	> 100	Drug degradation [7]: Unstable; Activity [3]: inactive; solubility kinetic [2]: 18 µM (≈ 4.65 µg/mL); MIC [8]: 0.6 µM (≈ 0.155 µg/mL); MIC (Enterobacter cloacae): > 125 µM; MIC (Escherichia coli): > 125 µM; MIC (Klebsiella pneumoniae): > 125 µM; MIC (Acinetobacter baumannii): > 125 µM; MIC (Pseudomonas aeruginosa): > 125 µM; MIC (Staphylococcus aureus): > 125 µM; remaining at 0.5 h [9]: > 99%; remaining at 0.5 h [10]: 98%; remaining at 0.5 h [11]: > 99%; remaining at 40 min [12]: 60%; IC50 [13]: > 33 µM
Cc1ccc2nc(/C(C#N)=N/OS(=O)(=O)N(C)C)oc2c1	5 (≈ 1.54 µg/mL)		
O/N=C(/c1nc2ccccc2s1)C1CCCCC1	> 125	51.6	
CN(C)C(=O)O/N=C(\C#N)c1nc2cc(Cl)ccc2o1	< 0.24	> 100	
CN(C)C(=O)O/N=C(\C#N)c1nc2ccccc2s1	< 0.16	> 100	
O/N=C(\c1nnc(C(F)(F)F)s1)c1nc2ccccc2s1	0.78 (≈ 0.258 µg/mL)	15.6	solubility kinetic [2]: 67 µM (≈ 22.1 µg/mL); MIC [8]: 1.2 µM (≈ 0.396 µg/mL); MIC (Enterobacter cloacae): > 125 µM; MIC (Escherichia coli): > 125 µM; MIC (Klebsiella pneumoniae): > 125 µM; MIC (Acinetobacter baumannii): > 125 µM; MIC (Pseudomonas aeruginosa): > 125 µM; MIC (Staphylococcus aureus): > 125 µM; remaining at 0.5 h [9]: > 99%; remaining at 0.5 h [10]: 86%; remaining at 0.5 h [11]: 71%
NNC(=O)c1ccncc1 [ISONIAZID]	0.14 (≈ 0.0192 µg/mL)		
CN(C)C(=O)O/N=C(\C#N)c1nc2ccc(Br)cc2o1	< 0.24	> 100	
Nc1nonc1-c1nc2ccccc2s1	> 50		solubility kinetic [2]: 5 µM (≈ 1.09 µg/mL)
N#C/C(=N\[O-])c1ccccc1.[Na+]	> 50		solubility kinetic [2]: 56 µM
N#C/C(=N\O)c1nc2ccccc2o1	> 160		Activity [3]: inactive
CCCO/N=C(\C#N)c1nc2ccccc2s1	> 160		
Cc1cnc(/C(=N\O)c2nc3ccccc3s2)s1	3.13 (≈ 0.862 µg/mL)	29	
COC(=O)c1ccc2nc(/C(C#N)=N/OC(=O)N(C)C)oc2c1	< 0.24	7.05	
N#C/C(=N\O)c1ccccn1	> 50		solubility kinetic [2]: 202 µM (≈ 29.7 µg/mL)
